# Reference: ChEMBL document CHEMBL3867450, “Synthesis of Natural Acylphloroglucinol-Based Antifungal Compounds against Cryptococcus Species” (J Nat Prod, 2016)
# Active and inactive are the calls of the source. No cut-off for these calls is given here.
# Legend:
# [1] = Selectivity index, ratio of IC50 for African green monkey Vero cells to MIC for Cryptococcus neoformans ATCC 90113; format: toxicity, cell-based; conditions: read-out: Selectivity Index
# Procedure, shortened: (§1)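 Selectivity index is the mammalian-cell IC50 (neutral red assay, Vero or LLC-PK1) divided by the MIC against C. neoformans ATCC 90113 (modified CLSI method).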
# [2] = test system: Cryptococcus bacillisporus; test: Antifungal activity against Cryptococcus gattii ATCC 32609 assessed as growth inhibition measured after 72 hrs by CLSI method; format: functional; conditions: ATCC 32609, 72 h
# Procedure, shortened: (§2)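 Susceptibility testing by a modified CLSI (formerly NCCLS) method against C. neoformans ATCC 90113, C. neoformans H99 (from Duke University) or C. gattii ATCC 32609. The top test concentration was 20 μg/mL. MIC is the lowest concentration allowing no detectable growth. IC50 is the concentration giving 50% growth inhibition.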
# [3] = Selectivity index, ratio of IC50 for pig LLC-PK1 cells to MIC for Cryptococcus neoformans ATCC 90113; format: toxicity, cell-based; conditions: read-out: Selectivity Index; procedure, shortened: as §1
# [4] = Antifungal activity against Cryptococcus neoformans ATCC 90113 assessed as growth inhibition measured after 72 hrs by CLSI method; format: functional; procedure, shortened: as §2
# Cryptococcus neoformans [5] = test: Antifungal activity against Cryptococcus neoformans H99 assessed as growth inhibition measured after 72 hrs by CLSI method; format: functional; conditions: var grubii H99 ; procedure, shortened: as §2
# [6] = Cytotoxicity against African green monkey Vero cells assessed as reduction in viable cells measured after 48 hrs by neutral red dye-based method; format: toxicity, cell-based; conditions: African green monkey (Chlorocebus sabaeus)
# Procedure, shortened: (§3)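 Vero (African green monkey kidney […]) and LLC-PK1 (pig kidney epithelial) cells were scored for viability by neutral red uptake. The top test concentration was 50 μg/mL. IC50 is the concentration causing 50% growth inhibition of the mammalian cells.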
# [7] = Cytotoxicity against pig LLC-PK1 cells assessed as reduction in viable cells measured after 48 hrs by neutral red dye-based method; format: toxicity, cell-based; conditions: pig (Sus scrofa); procedure, shortened: as §3
# [8] = Antifungal activity against Cryptococcus neoformans ATCC 90113 assessed as growth inhibition at 20 ug/ml measured after 72 hrs by CLSI method; format: functional
# Procedure, shortened: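 Primary screen against C. neoformans ATCC 90113 by a modified CLSI method at 20 μg/mL. Growth inhibition above 50% at this concentration was scored as active and taken to further testing.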
# [9] = test system: Cryptococcus bacillisporus; test: Antifungal activity against Cryptococcus gattii ATCC 32609 assessed as growth inhibition at 20 ug/ml measured after 72 hrs by CLSI method; format: functional; conditions: ATCC 32609, 72 h, read-out: GI
# Cryptococcus neoformans [10] = test: Antifungal activity against Cryptococcus neoformans ATCC 90113 assessed as growth inhibition at 20 ug/ml measured after 72 hrs by CLSI method; conditions: read-out: GI
# Staphylococcus aureus = test: Antibacterial activity against Staphylococcus aureus ATCC 29213 by CLSI method; format: functional
Structure (SMILES),selectivity ratio [1],MIC [2],selectivity ratio [3],MIC [4],MIC (Cryptococcus neoformans [5]),IC50 at 48 h [6],IC50 at 48 h [7],growth inhibition (GI) [8],inhibition of growth at 20 µg/mL [9],inhibition of growth at 20 µg/mL (Cryptococcus neoformans [10]),MIC (Staphylococcus aureus),Activity (Staphylococcus aureus)
CC(C)C(=O)c1c(O)cc(O)c(Cc2ccc([N+](=O)[O-])cc2)c1O,2.7,5 µg/mL,4.2,6.7 µg/mL,10 µg/mL,18 µg/mL,28 µg/mL,> 50%,,,,
CCOC(=O)COc1cc(O)cc(O)c1C(=O)C(C)C,,,,,,,,< 50%,,,,
CC(C)C(=O)c1c(O)cc(O)c(Cc2ccccc2)c1O,4.2,10 µg/mL,4.3,6.7 µg/mL,16.7 µg/mL,28 µg/mL,28.5 µg/mL,> 50%,,,,
CC(C)C(=O)c1c(O)cc(O)c(C(=O)c2ccc(F)cc2)c1O,1.6,6.7 µg/mL,3.3,8.3 µg/mL,11.7 µg/mL,13.5 µg/mL,27.5 µg/mL,> 50%,,,,
OC(Cn1cncn1)(Cn1cncn1)c1ccc(F)cc1F [FLUCONAZOLE],,25 µg/mL,,6.3 µg/mL,12.5 µg/mL,,,,,,,
CC(C)=CCC/C(C)=C/CC/C(C)=C/Cc1c(O)cc(O)c(C(=O)C(C)C)c1O,3.3,7.5 µg/mL,3.6,7.5 µg/mL,5 µg/mL,25 µg/mL,27 µg/mL,> 50%,,,,
CCOC(=O)Cc1c(O)cc(O)c(C(=O)C(C)C)c1O,,,,,,,,< 50%,< 50%,< 50%,,
CCOC(=O)COc1cc(O)c(C(=O)C(C)C)c(OCC(=O)OCC)c1,,,,,,,,< 50%,,,,
CCOC(=O)COc1cc(O)c(C(=O)C(C)C)c(O)c1,,,,,,,,< 50%,,,,
C[C@@H]1[C@H](O)[C@@H](C)/C=C/C=C/C=C/C=C/C=C/C=C/C=C/[C@H](O[C@@H]2O[C@H](C)[C@@H](O)[C@H](N)[C@@H]2O)C[C@@H]2O[C@](O)(C[C@@H](O)C[C@@H](O)[C@H](O)CC[C@@H](O)C[C@@H](O)CC(=O)O[C@H]1C)C[C@H](O)[C@H]2C(=O)O [AMPHOTERICIN B],,0.3 µg/mL,,0.4 µg/mL,0.3 µg/mL,,,,,,,
CC(C)=CCC/C(C)=C/Cc1c(O)cc(O)c(C(=O)C(C)C)c1O,13.2,1 µg/mL,14.4,1.7 µg/mL,1.7 µg/mL,22.5 µg/mL,24.5 µg/mL,> 50%,,,,
CC(C)C(=O)c1c(O)cc(O)c(CC#N)c1O,,,,,,,,< 50%,< 50%,< 50%,,
CC(C)C(=O)c1c(O)cc(O)c(Cc2c(F)cccc2Cl)c1O,16.5,4.2 µg/mL,15.5,1.7 µg/mL,6.7 µg/mL,28 µg/mL,26.3 µg/mL,> 50%,,,,
CC(C)C(=O)c1c(O)cc(O)c(C(=O)C(C)C)c1O,4.6,2.1 µg/mL,7,2.5 µg/mL,3.3 µg/mL,11.5 µg/mL,17.5 µg/mL,> 50%,,,1.3 µg/mL,
CC(C)(C)C(=O)c1c(O)cc(O)cc1O,,,,,,,,< 50%,,,,
CCCC(=O)c1c(O)cc(O)c(CC=C(C)C)c1O,4.9,5 µg/mL,8.5,3.3 µg/mL,8.3 µg/mL,16.3 µg/mL,28 µg/mL,> 50%,,,,
CC(C)C(=O)c1c(O)cc(O)cc1OCc1c(Cl)cccc1Cl,3.9,5 µg/mL,4.2,8.3 µg/mL,5 µg/mL,32.5 µg/mL,34.5 µg/mL,> 50%,,,,
CC(C)C(=O)c1c(O)cc(OCC(=O)NC(C)(C)C)cc1O,,,,,,,,< 50%,,,,

Structure (SMILES),selectivity ratio [1],MIC [2],selectivity ratio [3],MIC [4],MIC (Cryptococcus neoformans [5]),IC50 at 48 h [6],IC50 at 48 h [7],growth inhibition (GI) [8],inhibition of growth at 20 µg/mL [9],inhibition of growth at 20 µg/mL (Cryptococcus neoformans [10]),MIC (Staphylococcus aureus),Activity (Staphylococcus aureus)
COc1ccc(C(=O)c2c(O)cc(O)c(C(=O)C(C)C)c2O)cc1,0.8,8.3 µg/mL,1.9,13.3 µg/mL,10 µg/mL,10.5 µg/mL,24.8 µg/mL,> 50%,,,,
COc1cccc2c1C(=O)c1c(O)c3c(c(O)c1C2=O)C[C@@](O)(C(=O)CO)C[C@@H]3O[C@H]1C[C@H](N)[C@H](O)[C@H](C)O1 [DOXORUBICIN],,,,,,> 10 µg/mL,1.3 µg/mL,,,,,
CCCC(=O)c1c(O)cc(O)c(C(=O)CCC)c1O,6.9,1.5 µg/mL,11.7,2.1 µg/mL,2.5 µg/mL,14.5 µg/mL,24.5 µg/mL,> 50%,,,,
CC(C)C(=O)c1c(O)cc(O)cc1OCc1c(F)cccc1Cl,> 10,5 µg/mL,> 10,5 µg/mL,8.3 µg/mL,> 50 µg/mL,> 50 µg/mL,> 50%,,,,Active
CC(C)=CCc1c(O)cc(O)c(C(=O)C(C)C)c1O,3.6,5 µg/mL,6.2,5 µg/mL,8.3 µg/mL,18 µg/mL,31 µg/mL,> 50%,,,,
CC(C)C(=O)c1c(O)cc(O)c(Cc2c(Cl)cccc2Cl)c1O,27.5,2.1 µg/mL,29.5,1 µg/mL,4.2 µg/mL,27.5 µg/mL,29.5 µg/mL,> 50%,,,,
C#CCc1c(O)cc(O)c(C(=O)C(C)C)c1O,,,,,,,,< 50%,< 50%,< 50%,,
CCCC(=O)c1c(O)cc(O)c(C(=O)c2ccccc2)c1O,2.1,5 µg/mL,4,6.7 µg/mL,6.7 µg/mL,14.3 µg/mL,27 µg/mL,> 50%,,,,
C=CCc1c(O)cc(O)c(C(=O)C(C)C)c1O,,,,,,,,< 50%,< 50%,< 50%,,
CC(C)C(=O)c1c(O)cc(O)c(Cc2ccc(C(C)C)cc2)c1O,> 33.3,2.1 µg/mL,> 33.3,1.5 µg/mL,2.1 µg/mL,> 50 µg/mL,> 50 µg/mL,> 50%,,,10 µg/mL,
CC(C)C(=O)c1c(O)cc(O)c(C(=O)c2ccccc2)c1O,2.3,8.3 µg/mL,4.3,10 µg/mL,10 µg/mL,23 µg/mL,42.5 µg/mL,> 50%,,,,
CC(C)C(=O)c1c(O)cc(OCc2ccc(C(C)C)cc2)cc1O,,,,,,,,< 50%,,,,
CC(C)C(=O)c1c(O)cc(OCc2c(F)cccc2Cl)cc1O,,,,,,,,< 50%,,,,
CC(C)C(=O)c1c(O)cc(O)cc1O,,,,,,,,< 50%,,,,
CC(C)=CCc1c(O)cc(O)c(C(=O)C(C)(C)C)c1O,,,,,,,,< 50%,,,,
CC(C)C(=O)c1c(O)cc(O)cc1OCC(=O)NC(C)(C)C,,,,,,,,< 50%,,,,
CCCC(=O)c1c(O)cc(O)cc1O,,,,,,,,< 50%,,,,
COc1cc(C(=O)c2c(O)cc(O)c(C(=O)C(C)C)c2O)cc(OC)c1OC,,,,,,,,< 50%,< 50%,< 50%,,
